Screening results deposited in PubChem BioAssay by Johns Hopkins Ion Channel Center.
This is a sample that favours compounds with a hit; in the whole collection about 3.5% have one here.
MrgX1 allo act = human MrgX1 positive allosteric modulation, primary screen. MrgX1-HEK293, Fluo-4 calcium flux, FDSS; active compounds read high. 310,000 tested, 0.63% active. B-score at 10 µM;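 active means plate-corrected calcium response at least 3 library SD above typical, normal starting fluorescence, not activating the receptor alone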;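 further: compound read alongside a low EC10 to EC30 dose of BAM8-22 agonist; peak minus trough fluorescence over baseline measured at the second addition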
Target sequence (Q96LB2 whole entry, looked up): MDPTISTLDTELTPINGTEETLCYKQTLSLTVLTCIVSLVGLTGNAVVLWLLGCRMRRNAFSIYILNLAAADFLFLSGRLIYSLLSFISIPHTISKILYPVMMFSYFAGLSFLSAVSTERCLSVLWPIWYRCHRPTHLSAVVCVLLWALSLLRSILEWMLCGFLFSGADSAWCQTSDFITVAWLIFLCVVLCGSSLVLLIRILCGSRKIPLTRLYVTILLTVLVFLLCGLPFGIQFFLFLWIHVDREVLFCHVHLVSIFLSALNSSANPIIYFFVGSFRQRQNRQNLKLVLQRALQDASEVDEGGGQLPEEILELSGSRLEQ
RGS4 act = RGS4 potentiation or activation | HEK293 M3R/inducible RGS4, carbachol calcium flux Fluo4; active compounds read low | B-score at 10 µM | 310,000 tested, 0.92% active;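 active means B-score of the integrated calcium signal more than 4 SD below the library mean, with starting fluorescence not abnormally high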;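 further: negative B-score means reduced calcium response which marks RGS4 activation or potentiation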
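System: HEK293 FlpIn-TREx cells, stable M3R, doxycycline-inducible RGS4. Timing: overnight RGS4 induction, 30 min dye load 37 °C, 20 min compound RT. Also added: carbachol, ECmax concentration. Measured by: Fluo4 fluorescence kinetic imaging of calcium. Evaluation: integrated calcium ratio converted to B score.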
MrgX1 ag = activates human MrgX1 receptor signaling; Q96LB2; MrgX1-HEK293 cells, Fluo-4 calcium fluorescence, agonist mode; active compounds read high; B-score at 10 µM; 310,000 tested, 0.44% active; AID 588627;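 active means calcium response B-score plate-corrected fluorescence ratio at least 3 library SD, with starting fluorescence B-score inside 5 SD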
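Material: MrgX1-expressing HEK293 cells; input: 15,000 cells per well; doses: test compound given as first of three sequential additions; schedule: overnight plating before 1 h dye loading; technique: Fluo-4 NW calcium-flux fluorescence, kinetic read; evaluation: baseline-normalised fluorescence change ratio, B-scored; control set: plate-wise positive and negative controls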
MrgX1 antag = human MrgX1 receptor antagonism, primary screen; Q96LB2; MRGX1-HEK293 calcium flux, Fluo-4, BAM8-22 antagonism; active compounds read low; B-score at 10 µM; 310,000 tested, 1.3% active;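 active means calcium-response B-score plate-corrected more than 3 library SD below zero, starting fluorescence within 5 deviations, no agonist response on first addition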;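 further: peak minus trough fluorescence over baseline after final BAM8-22 challenge near maximal dose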
RGS4 inh = human RGS4 inhibition; AID 463165; P49798; B-score at 10 µM; HEK293 M3R/RGS4 inducible, Fluo-4 calcium flux; active compounds read high; triggered by carbachol at its EC20; 310,000 tested, 0.45% active;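 active means B-score, a plate-corrected calcium signal, over three deviations above library mean, with baseline fluorescence within five deviations of library mean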;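 further: RGS4 expression induced by doxycycline in cells with stable M3 receptor; B-score is computed from the integrated fluorescence ratio over baseline after carbachol; higher B-score means a larger calcium signal and so more RGS4 inhibition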
Target sequence (P49798 whole entry, looked up): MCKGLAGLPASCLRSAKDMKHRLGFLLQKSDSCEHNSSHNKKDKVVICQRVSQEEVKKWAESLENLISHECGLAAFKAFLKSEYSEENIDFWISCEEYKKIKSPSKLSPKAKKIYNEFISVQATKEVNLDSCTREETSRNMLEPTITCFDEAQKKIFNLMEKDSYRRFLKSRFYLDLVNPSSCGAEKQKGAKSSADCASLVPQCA
MrgX1 PAM conf = reconfirmed allosteric activator of human MrgX1 receptor; shares compounds with MrgX1 allo act; MrgX1-HEK293, Fluo-4 calcium fluorescence, FDSS; activation (ratio percentage), % at 10 µM; 1,200 tested, 13% active; AID 602413;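 active means ratio at least 3 SD above the weak peptide control, stable starting fluorescence, no direct agonism earlier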;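 further: compound followed by low BAM8-22 agonist challenge near EC20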
MrgX1 antag conf = reconfirmed antagonist of human MrgX1 receptor signaling | 2,300 tested, 19% active | shares compounds with MrgX1 antag | remaining BAM8-22 calcium response % of control (active compounds read low), % at 10 µM | MrgX1-HEK293, BAM8-22 calcium flux, Fluo-4; active compounds read low | AID 602420;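 active means remaining agonist calcium response no higher than 100% minus 3 SD of agonist-only control wells, with starting fluorescence near control levels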;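 further: agonist BAM8-22 given at a near maximal EC90 to ECmax level; peak minus minimum fluorescence divided by baseline after agonist addition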
HEK293 Ca flux = counter-screen for MrgX1 antagonists: effect in parental HEK293 cells; shares compounds with MrgX1 antag; fluorescence ratio F(max-min)/F0 at 10 µM; Fluo-4 calcium fluorescence, FDSS; 4,000 tested, 2% active;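 active means duplicate-averaged calcium fluorescence ratio at least three times the standard deviation of buffer wells, a nonspecific response in parental cells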
HEK293 Ca counter = counter-screen for MrgX1 allosteric activators: effect in parental HEK293 cells. shares compounds with MrgX1 antag. parental HEK293 calcium flux, Fluo-4 fluorescence ratio; active compounds read high. fluorescence ratio F(max-min)/F0 at 10 µM. 4,000 tested, 0.4% active. AID 624114;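 active means calcium fluorescence ratio, averaged over duplicates, at least 3 SD of the buffer-well ratio, meaning a nonspecific response in receptor-free cells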;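 further: untransfected parental HEK293 lacking MrgX1 used as counterscreen for MrgX1 allosteric activators; fluorescence change taken during the second addition on a kinetic imager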
HEK293 Ca cntr2 = activity in parental HEK293 cells lacking MrgX1 receptor. shares compounds with MrgX1 antag. Fluo-4 calcium fluorescence (FDSS); active compounds read high. fluorescence ratio F(max-min)/F0 at 10 µM. 4,000 tested, 8.7% active. AID 624115;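 active means calcium fluorescence ratio at least three times the spread of buffer wells, meaning a non-specific response in parental cells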
Active calls of the source: *; i = inactive; x = not tested or not shown.

SMILES | MrgX1 allo act | RGS4 act | MrgX1 ag | MrgX1 antag | RGS4 inh | MrgX1 PAM conf | HEK293 Ca flux | HEK293 Ca counter | HEK293 Ca cntr2 | others
NS(=O)(=O)c1ccc(CNC(=S)NC2CC2)cc1 | i | i | i | i | i | x | x | x | x
Cc1cccc(NC(=O)CCS(=O)(=O)c2ccc3c(c2)NC(=O)CS3)n1 | i | i | i | i | i | x | x | x | x
Cc1cc(C(=O)NCc2ccccc2Cl)n(-c2ccccc2)n1 | 9.3* | i | i | i | i | i | i | i | i
CCOc1ccc2nc(N3CCCC(C(=O)NCC4CCCO4)C3)sc2c1 (stereo not drawn) | 6.6* | i | i | i | i | i | i | i | i
Cc1ccccc1OC(C)C(=O)NCCC1=CCCCC1 (stereo not drawn) | 11* | i | i | i | i | i | i | i | i
CCOc1cnc(-c2ccc(Cl)cc2)o1 | i | i | i | i | i | x | x | x | x
Nc1ccc(Cl)cc1C(=O)OCC(=O)NC1CCS(=O)(=O)C1 (stereo not drawn) | 16* | i | i | i | i | i | i | i | i
O=C(NCc1ccccn1)c1ccc(COc2ccc(Cl)cc2)o1 | 7.3* | i | i | i | i | i | i | i | i
O=S(=O)(O)c1cccc2cccc(Nc3ccccc3)c12 | i | i | i | i | i | x | x | x | x
C=CCSc1nc2ccccc2n1C(=O)/C=C/c1cc(OC)c(OC)c(OC)c1 | i | i | i | i | i | x | x | x | x
COc1ccc(CCNc2nc(-c3ccncc3)cs2)cc1OC | 7.3* | i | i | -5.1* | i | i | i | i | i | MrgX1 antag conf=78%*
COc1ccc(Br)cc1S(=O)(=O)Nc1cccc(C)n1 | 12* | i | i | i | i | i | i | i | i
CC(C)OC(=O)CSc1nnc(-c2ccc(C(C)(C)C)cc2)n1N | i | i | i | i | i | x | x | x | x
O=C(Nc1nc(-c2cccnc2)cs1)c1ccccc1[N+](=O)[O-] | i | i | i | i | i | x | x | x | x
Cc1ccc(Cl)cc1NC(=O)C(=O)N1CCCCC1 | i | i | i | i | i | x | x | x | x
COC(=O)c1sc2nc(N3CCCCC3)c3c(c2c1N)CCCC3 | 6.9* | i | i | i | i | i | i | i | i
CCc1n[nH]c(=S)n1/N=C/C(C)=C\c1ccccc1 | 6.6* | i | i | i | i | i | i | i | i
Cc1cc(OCC(=O)Nc2ccccc2N2CCCCC2)ccc1C(C)C | 6.9* | i | i | i | i | i | i | i | i
CC1=C(C(=O)Nc2ccc(Cl)cc2)C2(CCCCC2)C(C(N)=O)C(=S)N1 (stereo not drawn) | 12* | i | i | i | i | i | i | i | i
O=C(c1ccco1)N1CCN(Cc2nc3ccccc3c(=O)n2-c2ccc(F)cc2)CC1 | i | i | i | i | i | x | x | x | x
COC(=O)C1CCN(c2cc(Cl)nc(N)n2)CC1 | 8.1* | i | i | i | i | i | i | i | i
COc1cc(NC(=O)C2COc3ccccc3O2)c(OC)cc1Cl (stereo not drawn) | i | i | i | i | i | x | x | x | x
Nc1ccc(-c2nc3ccccc3o2)cc1 | i | i | i | i | i | x | x | x | x
COc1cccc(CNc2ccc([N+](=O)[O-])cc2Cl)c1O | 25* | i | i | i | i | 13%* | i | i | i
Cc1ccc2[nH]cc(C(=O)CCl)c2c1 | 7.4* | i | i | i | i | i | i | i | i
SMILES | MrgX1 allo act | RGS4 act | MrgX1 ag | MrgX1 antag | RGS4 inh | MrgX1 PAM conf | HEK293 Ca flux | HEK293 Ca counter | HEK293 Ca cntr2 | others
CNC(=S)N/N=C/c1c(C)nn(-c2ccccc2)c1Cl | i | i | i | i | i | x | x | x | x
CCOC(=O)c1sc(NS(=O)(=O)c2ccc(F)cc2)nc1C | 12* | i | i | i | i | i | i | i | i
Cc1ccc(N(CC(=O)Nc2ccc(Br)c(C)c2)S(=O)(=O)c2c(C)[nH]c(=O)[nH]c2=O)cc1 | 8.3* | i | i | i | i | i | i | i | i
COc1ccccc1C(=O)C1CCCN(C(=O)CCn2cnnn2)C1 (stereo not drawn) | i | i | i | i | i | x | x | x | x
CCOC(=O)NC1Cc2ccccc2C1Sc1ccccn1 (stereo not drawn) | i | i | i | i | i | x | x | x | x
COc1cc(S(=O)(=O)Nc2ccc(C)cc2)ccc1N=Cc1c(C)[nH]n(-c2ccc(C)cc2)c1=O | i | i | i | i | i | x | x | x | x
COc1ccc(NC(=O)NNC(=O)C(C)Oc2ccc3ccccc3c2)cc1OC (stereo not drawn) | i | i | i | i | i | x | x | x | x
CCCCOC(=O)Cn1c(=O)n(CC(=O)OCCCC)c2ccccc21 | i | i | i | i | i | x | x | x | x
Cc1cc(Nc2ccc(F)cc2)nc(N)n1 | i | i | i | i | i | x | x | x | x
CCN1C(=O)C(CC(=O)Nc2ccc(F)cc2)N(Cc2ccco2)C1=S (stereo not drawn) | 9.2* | i | i | i | i | i | i | i | i
N=C1S/C(=C\c2ccc(-c3cccc(Cl)c3)o2)C(=O)N1c1nccs1 | i | i | i | i | i | x | x | x | x
COC(=O)c1ccccc1NC(=O)CN(CCc1ccccc1)S(C)(=O)=O | 9.5* | i | i | i | i | i | i | i | i
CCOC(=O)C(=O)N1CCC(C(=O)OC)CC1 | i | i | i | i | i | x | x | x | x
Cc1ccc(NC(=S)NCC2CCN(C(C)c3ccccc3)C2)cc1 (stereo not drawn) | 22* | i | i | i | i | i | i | i | i
CCOc1ccc(CCNC(=O)Cn2ccc3ccccc3c2=O)cc1OCC | i | i | i | i | i | x | x | x | x
